High-throughput results: PubChem BioAssay, several laboratories
RanGTP-Imp inh = inhibitors of RanGTP-importin-beta interaction, primary screen, biochemical, FRET, CFP-Ran, YFP-importin-beta, homogeneous | Ran GTPase (GTP-bound) - importin-beta complex | cell-free CFP-Ran/YFP-importin-beta FRET ratio | inhibition, % (test concentration not listed) | 300,000 tested, 1.1% active | AID 2216, 2009;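 active means more than half of the replicate wells show a fall in the fluorescence ratio signal beyond about 16%, limit read from the data, passing the limit was not always enough; inconclusive means exactly half of the replicate wells pass the set limit; inactive means fewer than half of replicates pass the limit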;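 further: 0% = DMSO wells and 100% = Ran loaded with GDP instead of GTP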
PKD1 inh = inhibitors of human PKD1 kinase, biochemical, fluorescence polarization; Serine/threonine-protein kinase D1 (Homo sapiens), Q15139; PKD1 kinase fluorescence polarization assay; inhibition, % (concentration not given with the values); 200,000 tested, 0.056% active; AID 797, 2007
Target sequence (Q15139 whole entry, looked up): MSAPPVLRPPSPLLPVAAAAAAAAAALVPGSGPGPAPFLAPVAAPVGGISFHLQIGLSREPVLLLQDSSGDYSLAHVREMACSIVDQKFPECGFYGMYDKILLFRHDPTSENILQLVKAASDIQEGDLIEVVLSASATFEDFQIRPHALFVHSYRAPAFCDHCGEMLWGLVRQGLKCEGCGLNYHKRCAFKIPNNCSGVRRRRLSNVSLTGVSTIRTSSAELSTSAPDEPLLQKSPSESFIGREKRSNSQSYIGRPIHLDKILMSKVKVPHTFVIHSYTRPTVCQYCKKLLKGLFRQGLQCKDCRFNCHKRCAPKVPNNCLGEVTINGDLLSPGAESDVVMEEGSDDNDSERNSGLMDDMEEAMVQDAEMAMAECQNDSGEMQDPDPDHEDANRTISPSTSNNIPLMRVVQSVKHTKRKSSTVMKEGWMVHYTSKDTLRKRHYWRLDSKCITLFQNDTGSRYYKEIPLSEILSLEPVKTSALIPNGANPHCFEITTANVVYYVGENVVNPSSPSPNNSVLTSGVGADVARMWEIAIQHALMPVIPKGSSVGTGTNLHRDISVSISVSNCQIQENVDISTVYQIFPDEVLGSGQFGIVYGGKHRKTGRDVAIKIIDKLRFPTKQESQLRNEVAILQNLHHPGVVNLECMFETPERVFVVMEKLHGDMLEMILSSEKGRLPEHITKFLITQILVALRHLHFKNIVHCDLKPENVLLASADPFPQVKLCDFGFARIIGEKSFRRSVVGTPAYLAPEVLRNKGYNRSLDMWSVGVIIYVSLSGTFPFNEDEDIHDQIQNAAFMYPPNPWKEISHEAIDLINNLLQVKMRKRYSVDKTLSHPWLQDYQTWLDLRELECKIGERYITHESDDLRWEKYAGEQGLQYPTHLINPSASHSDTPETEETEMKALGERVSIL
MEX-5 binding = MEX-5 zinc finger RNA-binding disruptors – biochemical, C. elegans, fluorescence polarization, MLPCN library, primary screen; activity score (negative = inhibition of binding), % at 10 µM; 300,000 tested, 0.38% active; Zinc finger protein mex-5 (Caenorhabditis elegans), Q9XUB2; MEX-5/FITC-TCR2 RNA binding; hits give low values;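 active means inhibition past about -25% in most replicates, and total fluorescence under double the plate's negative control median, limit read from the data; inconclusive means replicates evenly split on the limit, or fluorescence at least double controls; inactive means too little inhibition in most replicates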;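 further: 0% = DMSO and -100% = 5 µM competing unlabeled TCR2 RNA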
EBV gp42 inh = Epstein-Barr virus gp42 inhibitors, primary screen, biochemical, uHTS, fluorescence polarization. inhibition, % (tested at 21.74 µM). AID 1085, 2008. Glycoprotein 42 (Epstein-Barr virus (strain AG876)), Q1HVG2. 220,000 tested, 0.42% active. Fluorescence polarization binding assay, mP read-out
Runt-CBFb FRET = inhibitors of RUNX1 Runt–CBFb binding, primary screen, biochemical, FRET, Cerulean-Runt, Venus-CBFb, uHTS | Runt-related transcription factor 1 (Homo sapiens) + Core-binding factor subunit beta … | Cerulean-Runt/Venus-CBFb FRET ratio 530/480, 1 h | inhibition, % at 20 µM | 220,000 tested, 0.46% active | AID 1496, 2009;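 active means inhibition over about 50% at 20 µM in the single-dose screen, limit read from the data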;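 further: 0% = DMSO wells and 100% = excess unlabeled CBFb competitor control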
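test system = Cerulean-tagged RUNX1 Runt domain (FRET donor) fusion protein | reagent = Venus-CBFb binding partner, 100 nM | incubation = protein complex preformed 1 h, compound exposure 1 h, room temperature, dark | detection = FRET fluorescence | read-out basis = loss of energy transfer signal | controls = 5 µM unlabeled CBFb as full-inhibition high control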
Runt-SMMHC FRET = inhibitors of RUNX1 Runt–CBFb-SMMHC binding, primary screen, biochemical, FRET, Cerulean-Runt, Venus-CBFb-SMMHC, uHTS; Runt-related transcription factor 1 (Homo sapiens) + Core-binding factor subunit beta …; Cerulean-Runt/Venus-CBFb-SMMHC FRET ratio 530/480, 1 h; inhibition, % at 20 µM; 220,000 tested, 0.74% active;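 active means mean inhibition across duplicate retests at 20 µM reaching about 50%, limit read from the data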;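 further: 0% = DMSO wells and 100% = wells with excess untagged CBFb-SMMHC; inhibitors lower the FRET ratio by blocking Runt binding to CBFb-SMMHC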
YIC FRET counter = YIC intramolecular FRET probe signal interference, dose response, counter-screen for RanGTP-importin-beta inhibitor project, biochemical, fluorescence FRET; shares compounds with RanGTP-Imp inh; Purified YIC probe, intramolecular FRET ratio YFP/CFP; IC50, µM; 1,000 tested, 40% active;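 active means fitted half-maximal inhibitory concentration no more than tenfold above the top dose tested; inconclusive means flat fit with 30 to 70% activity, or poor fit; inactive means half-maximal concentration beyond tenfold above the top dose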
* marks the source's active call; other numbers are inactive results; ? = inconclusive; . = no result given; ! = not active in a repeat. Sampled rows, rich in hits. Any-hit rate of the full collection: about 2%. Unless noted, no stated cut-off is given here; in the data, active means inhibition above about 50%; inactive means the rest.

SMILES | RanGTP-Imp inh | PKD1 inh | MEX-5 binding | EBV gp42 inh | Runt-CBFb FRET | Runt-SMMHC FRET | YIC FRET counter
O=C(O)Cn1cc(/C=C2/SC(=O)N(CC(=O)N3CCCCCC3)C2=O)c2ccccc21 | 17* | 0 | 3 | -16 | 8 | 27 | >50
COCCNc1cc(C)nc2cc(-c3ccc(C)cc3)nn12 | 19* | 7 | 0 | -31 | 3 | 25 | 3.8*
Cn1c(=O)cc(OCCCC(=O)NCc2ccccn2)c2ccccc21 | 23* | -7 | 0 | 4 | -6 | 0 | >50
CCOC(=O)N1CCN(c2cc(=O)n(C3CCCCC3)c(=O)[nH]2)CC1 | 19* | -2 | -1 | -8 | 5 | -1 | >50
CN(Cc1cccnc1)C(=O)CNC(=O)COc1ccccc1 | 3 | . | 1 | . | . | . | .
Cc1cccc(OCC(=O)NNc2c3ccccc3nc3ccccc23)c1 | 33* | 3 | 3 | 0 | 10 | 15 | >50
Oc1cccc(/C=N/Nc2cc(N3CCCC3)nc(N3CCCC3)n2)c1 | 21* | -2 | -2 | 1 | 2 | 5 | >50
Cn1cnc(S(=O)(=O)N2CCN(c3ccc(Cl)cc3)CC2)c1 | 18* | . | 7 | . | . | . | >50
COCCOC(=O)C1=C(C)OC(N)=C(C#N)C1c1ccc2c(c1)OCO2 (stereo not drawn) | 7 | 0 | -5 | -20 | 2 | 6 | .
CC1(C)CC(=O)C/C(=N\NC(=O)C2CC2c2ccccc2)C1 (stereo not drawn) | 0 | -3 | -5 | -7 | 2 | 1 | .
Cc1nnc(N(C)C(=O)c2ccccn2)s1 | 2 | -3 | 2 | 1 | -1 | -4 | .
Cc1ccc2oc(=O)cc(CN3CC(C)OC(C)C3)c2c1 (stereo not drawn) | 7 | . | 2 | . | . | . | .
COC(=O)c1cccnc1NC(=S)NNC(=O)c1ccccc1 | 27* | 2 | 1 | -19 | 3 | 0 | >50
COc1cc(CN2CCN(Cc3c[nH]c4ccccc34)CC2CCO)cc(OC)c1 (stereo not drawn) | 21* | . | 0 | . | . | . | >50
CS(=O)(=O)Nc1cccc(-c2cn3c(n2)SCC3)c1 | -2 | . | -4 | . | . | . | .
CCOc1ccc2cc(C(=O)c3ccccc3)c(=O)oc2c1 | 3 | -8 | 1 | -12 | -3 | 3 | .
Cc1cccc(-c2nnc(NC(=O)c3ccc(N4C(=O)CCC4=O)cc3)s2)c1 | 17* | -4 | -3 | -20 | -2 | -2 | >50
CCn1c(=O)cc(N2CCOCC2)[nH]c1=O | 24* | -2 | 0 | -4 | -1 | -2 | >50
O=C(CCNS(=O)(=O)c1cccc2nsnc12)NC1CCCc2ccccc21 (stereo not drawn) | -1 | -4 | 0 | -13 | 2 | 2 | .
COC(=O)[C@@H]1[C@H]2C[C@H]3c4[nH]c5ccccc5c4CCN3C[C@@H]2CC[C@@H]1O | 26*! | . | ? | . | . | . | >50
COc1ccc2c(c1)C(c1ccc(C)o1)=NNC(c1cccnc1)=N2 | 21* | 1 | -2 | 5 | 0 | 4 | >50
CCC(C)[C@H](NC(=O)N1CCCCCC1)C(=O)OC (stereo partly drawn) | 4 | . | -4 | -9 | 0 | -7 | .
Cc1ccccc1-n1c(=O)cc(N2CCC3(CC2)OCCO3)[nH]c1=O | 33* | 4 | -1 | -13 | -1 | 1 | >50
O=C(c1ccc(F)cc1)c1cc2ccc(O)cc2oc1=O | 37* | . | -3 | . | . | . | 13*
Cc1ccc2cc(C#N)c(N3CCCC3)nc2c1C | 26* | -3 | -2 | . | 18 | 53* | 5.3*
SMILES | RanGTP-Imp inh | PKD1 inh | MEX-5 binding | EBV gp42 inh | Runt-CBFb FRET | Runt-SMMHC FRET | YIC FRET counter
O=C(CSc1nc(-c2ccc(F)cc2)nc2ccc(F)cc12)Nc1cccc(C(=O)O)c1 | -3 | 0 | 4 | 9 | -2 | -9 | .
O=C(O)CCCCCN1C(=O)/C(=C\c2ccc(-c3ccc(Cl)cc3)o2)SC1=S | 0 | . | -4 | 25 | 29 | -90 | .
O=C(O)c1ccccc1C(=O)c1ccc(-c2ccccc2)cc1 | 0 | . | 0 | . | . | . | .
O=C(Nc1cc(Cl)ccc1Cl)C1Cc2ccccc2O/C1=N\O (stereo not drawn) | 3 | . | 0 | . | . | . | .
C=C1CCC[C@]2(C)C[C@H]3OC(=O)C(CNCC(OC)OC)[C@H]3CC12 (stereo partly drawn) | 4 | . | 0 | . | . | . | .
O/C=c1\ccc2cccc3nc(C(F)(F)F)nc1c23 | 4 | . | ? | . | . | . | .
Cc1cc(C)c2nc(N3CCOCC3)c(C#N)cc2c1 | 24* | . | -2 | . | . | . | 19*
CCOc1ccc(CCNC(=O)c2ccc(=O)[nH]c2)cc1OCC | 4 | . | 0 | . | . | . | .
O=C(C1CCC(CNc2c(N3CCCCC3)c(=O)c2=O)CC1)N1CCCC1 (stereo not drawn) | 9 | . | 1 | -10 | 0 | 1 | .
O=C(NC1CCCc2c1cnn2-c1ccccc1F)c1ccccc1N1CCOCC1 (stereo not drawn) | ? | . | 0 | . | . | . | .
Cc1cc(C(=O)N2CCc3c([nH]c4ccccc34)C2c2c(F)cccc2Cl)no1 (stereo not drawn) | 27* | 2 | 2 | 2 | 1 | 2 | >50
CCN1CCC(CNCc2cn(-c3ccc(OC)cc3)nc2-c2ccccc2Cl)C1 (stereo not drawn) | 0 | 2 | 0 | 2 | 0 | 0 | .
CC(C)(C)c1cc[n+](-c2[nH]c(=O)sc2/C=N/N=C(\[O-])c2cccnc2)cc1 | -1 | . | -1 | . | . | . | .
CCOC(=O)C1CCCN(S(=O)(=O)c2ccc3c(c2)N(C(C)=O)CCO3)C1 (stereo not drawn) | 2 | . | 3 | . | . | . | .
CN(C)c1nc(-c2ccccc2)cc(C(F)(F)F)c1C#N | 29* | 4 | 1 | 7 | 38 | 95* | 10*
COc1ccc(S(=O)(=O)NNC(=O)Nc2ccc(F)cc2F)c(OC)c1 | 2 | . | 0 | . | . | . | .
CC(=O)[C@@H]1[C@@H](C)N(Cc2ccccc2)C(=O)N[C@H]1c1cccc(C(F)(F)F)c1 | 20* | . | 2 | 10 | -1 | -1 | >50
O=C(O)Cn1cc(/C=C2\SC(=O)N(c3ccccc3)C2=O)c2ccccc21 | 24* | -3 | -1 | -5 | 14 | 29 | 39*
CCOC(=O)c1c(NC(=O)Nc2ccc(F)cc2)sc2c1CCN(C)C2 | 20* | . | ? | -5 | 16 | 15 | >50
CCN1CCc2c(sc(NC(=O)Cc3ccccc3)c2C(=O)OC)C1 | 42* | . | 1 | . | . | . | >50
Cn1c(=O)cc(N2CCCCC2)[nH]c1=O | 19* | 0 | 6 | 1 | -3 | -1 | >50
O=C(Cc1ccccc1)NNc1c2ccccc2nc2ccccc12 | 34* | -2 | 2 | -3 | 17 | 20 | >50
